Experimental data taken from ChEMBL document CHEMBL3861953 (J Med Chem, 2016).
In brackets after ≈: the same amount, converted by molar mass. Activity calls are given as the source filed them. The rule behind the calls is not given here.

Legend:
[1] = tested on: Mycobacterium tuberculosis; experiment: Inhibition of recombinant Mycobacterium tuberculosis InhA expressed in Escherichia coli Rosetta (DE3) pLysS at 30 uM using 2-trans-decenoyl-N-acetylcyste-amine as substrate measured for 120 sec in presence of NADH by spectrophotometric method
Outline: (§1)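 His-tagged InhA purified by Ni-chelate then gel filtration. Assay at 25 °C in 30 mM PIPES, 150 mM NaCl, 1 mM EDTA, pH 6.8 with 200 µM trans-2-decenoyl-N-acetylcysteamine, 100 µM NADH, 1 µg enzyme. Initial rate of A340 decrease over 120 s. DMSO 0.1%; triplicates; triclosan positive control.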

[2] = tested on: Mycobacterium marinum; experiment: Antimycobacterial activity against LuxABCDE expressing Mycobacterium marinum measured after 48 hrs by luminescence based serial dilution assay; type: functional
Outline: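 LuxABCDE-expressing M. marinum was grown shaking at 32°C in 7H9 with OADC to OD600 0.8-1. 10^5 bacteria per well were exposed to compounds (submicromolar to submillimolar) in 7H9 with 0.5% v/v DMSO at 32°C. Luminescence was followed for 48 h, with amikacin 10 µM as control. MIC was the lowest concentration giving significant signal reduction versus DMSO control at 48 h.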

[3] = tested on: Klebsiella pneumoniae; experiment: Toxicity against Klebsiella pneumoniae at 10 uM
[4] = Inhibition of recombinant Mycobacterium tuberculosis InhA expressed in Escherichia coli Rosetta (DE3) pLysS using 2-trans-decenoyl-N-acetylcyste-amine as substrate in presence of NADH by spectrophotometric method; outline: as §1
[5] = tested on: Mycobacterium marinum; experiment: Antivirulence activity against Mycobacterium marinum assessed as Dictyostelium discoideum phagocytic plaque formation at 10 uM preincubated for 2 to 3 hrs followed by Dictyostelium discoideum addition measured after 5 to 9 days in presence of Klebsiella pneumoniae relative to control; type: functional
Outline: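 Mixed lawn of mid-log Mm pellet resuspended in equal volume of overnight non-virulent Kp culture diluted 10-5; 50 µl spread on SM agar containing compound (10 µM), dried 2-3 h, then 103 Dictyostelium cells added. Incubated 5-9 days at 25 °C; phagocytic plaque diameter scored 0-4 versus DMSO control.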

[6] = Toxicity against Dictyostelium discoideum at 10 uM
[7] = tested on: Enterococcus faecalis; experiment: Antimicrobial activity against Enterococcus faecalis ATCC 29212 assessed as inhibition of bacterial growth measured after 24 hrs using p-iodonitrotetrazolium violet by broth dilution method; type: functional; settings: ATCC 29212, 24 h
Outline: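 E. faecalis ATCC 29212 in Mueller-Hinton broth. Compounds were taken up at 2 mg/ml in DMSO (stock) and doubling dilutions were made in MHB. Inoculum was 1-5 × 10^5 final, incubated 37°C for 24 h, with sterility, growth and DMSO solvent controls. Growth was read by reduction of INT (2 mg/ml solution, several hours) to formazan. MIC was the lowest concentration with no red-purple colour or visible turbidity.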

[8] = Mycobacterium marinum, 48 h, read-out: MIC

Compound: CN(C)c1ccc(/C=C2\SC(=S)N([C@@H](Cc3c[nH]c4ccccc34)C(=O)O)C2=O)cc1 (stereo in doubt; 12) [listing 1 of 2 here]
- inhibition [1]: Active

Compound: CN(C)c1ccc(/C=C2\SC(=S)N([C@@H](Cc3c[nH]c4ccccc34)C(=O)O)C2=O)c2ccccc12
- MIC [2, 8]: 1.99 µM (≈ 0.998 µg/mL)
- Activity [3]: Non-Toxic
- IC50 [4]: 19.1 µM
- inhibition [1]: Active
- Activity [5]: Active
- Activity [6]: Non-Toxic

Compound: NCC[C@H](O)C(=O)N[C@@H]1C[C@H](N)[C@@H](O[C@H]2O[C@H](CN)[C@@H](O)[C@H](O)[C@H]2O)[C@H](O)[C@H]1O[C@H]1O[C@H](CO)[C@@H](O)[C@H](N)[C@H]1O [AMIKACIN]
- MIC [2, 8]: 1.7 µM (≈ 0.996 µg/mL)

Compound: CCCc1ccc(/C=C2\SC(=S)N([C@H](Cc3c[nH]c4ccccc34)C(=O)O)C2=O)cc1
- MIC [2, 8]: 55.5 µM (≈ 25 µg/mL)
- Activity [3]: Non-Toxic
- IC50 [4]: 13 µM
- inhibition [1]: Active
- Activity [5]: Active
- Activity [6]: Non-Toxic

Compound: O=C(O)[C@H](Cc1c[nH]c2ccccc12)N1C(=O)/C(=C/c2ccc(Cl)cc2)SC1=S
- MIC [2, 8]: 21.1 µM (≈ 9.32 µg/mL)
- Activity [3]: Non-Toxic
- IC50 [4]: 19.7 µM
- inhibition [1]: Active
- Activity [5]: Active
- Activity [6]: Non-Toxic

Compound: O=C(O)[C@@H](Cc1c[nH]c2ccccc12)N1C(=O)/C(=C/c2ccc(N(CCCl)CCCl)cc2)SC1=S
- MIC [2, 8]: 18.3 µM (≈ 10 µg/mL)
- Activity [3]: Non-Toxic
- IC50 [4]: 15.2 µM
- inhibition [1]: Active
- Activity [5]: Active
- Activity [6]: Non-Toxic

Compound: Cc1ccc(/C=C2\SC(=S)N([C@H](Cc3c[nH]c4ccccc34)C(=O)O)C2=O)c2ccccc12
- MIC [2, 8]: 2.11 µM (≈ 0.997 µg/mL)
- Activity [3]: Non-Toxic
- IC50 [4]: 11 µM
- inhibition [1]: Active
- Activity [5]: Active
- MIC [7]: 5.2 µM (≈ 2.46 µg/mL)
- Activity [6]: Non-Toxic

Compound: CCN(CC)c1ccc(/C=C2\SC(=S)N([C@@H](CC(C)C)C(=O)O)C2=O)cc1
- MIC [2, 8]: 2.46 µM (≈ 1 µg/mL)
- Activity [3]: Non-Toxic
- IC50 [4]: 22.4 µM
- inhibition [1]: Active
- Activity [5]: Active
- Activity [6]: Non-Toxic

Compound: CCCc1ccc(/C=C2\SC(=S)N([C@@H](Cc3c[nH]c4ccccc34)C(=O)O)C2=O)cc1
- MIC [2, 8]: 22.2 µM (≈ 10 µg/mL)
- Activity [3]: Non-Toxic
- IC50 [4]: 13 µM
- inhibition [1]: Active
- Activity [5]: Active
- Activity [6]: Non-Toxic

Compound: O=C(O)[C@H](Cc1c[nH]c2ccccc12)N1C(=O)/C(=C/c2ccc(N(CCCl)CCCl)cc2)SC1=S
- MIC [2, 8]: 1.82 µM (≈ 0.998 µg/mL)
- Activity [3]: Non-Toxic
- IC50 [4]: 12.2 µM
- inhibition [1]: Active
- Activity [5]: Active
- Activity [6]: Non-Toxic

Compound: CC(C)C[C@H](C(=O)O)N1C(=O)/C(=C/c2ccc(N(C)C)c3ccccc23)SC1=S
- inhibition [1]: Active

Compound: CCCCC(C(=O)O)N1C(=O)/C(=C/c2ccc(N(C)C)c3ccccc23)SC1=S (racemic)
- MIC [2, 8]: 2.33 µM (≈ 0.999 µg/mL)
- IC50 [4]: 24.4 µM
- inhibition [1]: Active

Compound: CN(C)c1ccc(/C=C2\SC(=S)N([C@@H](Cc3c[nH]c4ccccc34)C(=O)O)C2=O)cc1 (stereo in doubt; 24) [listing 1 of 2 here]
- MIC [2]: 2.08 µM (≈ 0.939 µg/mL)
- Activity [3]: Non-Toxic
- IC50 [4]: 14.7 µM
- Activity [6]: Non-Toxic

Compound: CC(C)C[C@@H](C(=O)O)N1C(=O)/C(=C/c2ccc(N(C)C)c3ccccc23)SC1=S
- inhibition [1]: Active

Compound: O=C(O)[C@H](Cc1c[nH]c2ccccc12)N1C(=O)/C(=C/c2ccc(Cl)cc2Cl)SC1=S
- MIC [2, 8]: 21 µM (≈ 10 µg/mL)
- Activity [3]: Non-Toxic
- IC50 [4]: 9.5 µM
- inhibition [1]: Active
- Activity [5]: Active
- Activity [6]: Non-Toxic

Compound: CN(C)c1ccc(/C=C2\SC(=S)N([C@@H](Cc3c[nH]c4ccccc34)C(=O)O)C2=O)cc1 (stereo in doubt; 24) [listing 2 of 2 here]
- inhibition [1]: Active
- Activity [5]: Active

Compound: CN(C)c1ccc(/C=C2\SC(=S)N([C@@H](Cc3c[nH]c4ccccc34)C(=O)O)C2=O)cc1 (stereo in doubt; 12) [listing 2 of 2 here]
- MIC [2]: 22.17 µM (≈ 10 µg/mL)
- IC50 [4]: 28.6 µM

Compound: Oc1cc(Cl)ccc1Oc1ccc(Cl)cc1Cl [TRICLOSAN]
- MIC [2, 8]: 8.63 µM (≈ 2.5 µg/mL)
- IC50 [4]: 6.1 µM

Compound: CC(C)CC(N1C(=O)/C(=C/c2ccc(N(C)C)c3ccccc23)SC1=S)P(=O)(O)O (configuration not stated)
- MIC [2, 8]: 21.6 µM (≈ 10 µg/mL)
- Activity [3]: Non-Toxic
- IC50 [4]: 19.1 µM
- inhibition [1]: Active
- Activity [5]: Active
- Activity [6]: Non-Toxic

Compound: O=C(O)[C@H](Cc1c[nH]c2ccccc12)N1C(=O)/C(=C/c2c3ccccc3c(Cl)c3ccccc23)SC1=S
- MIC [2, 8]: 184 µM (≈ 100 µg/mL)
- Activity [3]: Non-Toxic
- IC50 [4]: 2.9 µM
- inhibition [1]: Active
- Activity [5]: Active
- MIC [7]: 0.57 µM (≈ 0.31 µg/mL)
- Activity [6]: Non-Toxic

Compound: Cc1ccc(/C=C2\SC(=S)N([C@@H](Cc3c[nH]c4ccccc34)C(=O)O)C2=O)c2ccccc12
- MIC [2, 8]: 0.21 µM (≈ 0.0992 µg/mL)
- Activity [3]: Non-Toxic
- IC50 [4]: 8.7 µM
- inhibition [1]: Active
- Activity [5]: Active
- MIC [7]: 2.6 µM (≈ 1.23 µg/mL)
- Activity [6]: Non-Toxic
